Laboratory results: publication PMC5691919 (ACS Chemical Neuroscience, 2017)
pEC50, pKi: −log10 of the molar value. Where “and” joins values, the source holds several entries; their conditions need not be identical. Equal values may be shown once. Entries after “also recorded” stand apart in the source; their conditions may differ.

How the values were obtained:
rat DOR (C6-DOR) [1] = target: T1, rat DOR (C6-DOR) (Rattus norvegicus, UniProt P33533); assay: [3H]-diprenorphine competitive displacement binding, C6-DOR membranes
Procedure, shortened: (§1)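 Membranes came from C6 glioma cells stably expressing rat MOR or DOR, or CHO cells stably expressing human KOR. Membranes (20 μg protein) in 50 mM Tris-HCl pH 7.4 were incubated with 0.2 nM [³H]-diprenorphine and varying test compound concentrations for 1 h at room temperature, then filtered on GF/C. Nonspecific binding was defined with 10 μM naloxone. Ki came from logistic nonlinear regression; at least three assays in duplicate.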

rat MOR (C6-MOR) [2] = target: T2, rat MOR (C6-MOR) (Rattus norvegicus, UniProt P33535); assay: [3H]-diprenorphine competitive displacement binding, C6-MOR membranes
Procedure, shortened: as §1

rat DOR (C6-DOR) [3] = target: T1, rat DOR (C6-DOR); assay: Stimulation of [35S]-GTPγS binding, C6-DOR membranes; assay type: biochemical; settings: for % stimulation DOR: percent maximal stimulation relative to DPDPE at 10 μM; for % stimulation DOR / EC50 DOR: dns: does not stimulate; for EC50 DOR: [35S]-GTPγS binding, mean (SEM)
Procedure, shortened: (§2)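 Rat MOR or DOR (C6) and human KOR (CHO) membranes (10–20 μg protein) were incubated 1 h at 25 °C in 50 mM Tris-HCl, 100 mM NaCl, 5 mM MgCl₂, pH 7.4, with 0.1 nM [³⁵S]-GTPγS, 30 μM GDP and varying test compound concentrations, then filtered on GF/C. % stimulation was taken relative to 10 μM DAMGO (MOR), DPDPE (DOR) or U69,593 (KOR). EC50 came from nonlinear regression; at least three assays in duplicate.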

rat MOR (C6-MOR) [4] = target: T2, rat MOR (C6-MOR); assay: Stimulation of [35S]-GTPγS binding, C6-MOR membranes; assay type: biochemical; settings: for Emax: read-out: % stimulation MOR; for % stimulation MOR: percent maximal stimulation relative to DAMGO at 10 μM
Procedure, shortened: as §2

human KOR (CHO-KOR) [5] = target: T3, human KOR (CHO-KOR) (Homo sapiens, UniProt P41145); assay: [3H]-diprenorphine competitive displacement binding, CHO-KOR membranes
Procedure, shortened: as §1

human KOR (CHO-KOR) [6] = target: T3, human KOR (CHO-KOR); assay: Stimulation of [35S]-GTPγS binding, CHO-KOR membranes; assay type: biochemical; settings: for EC50 KOR: [35S]-GTPγS binding, mean (SEM); for EC50 KOR / % stimulation KOR: dns: does not stimulate; for % stimulation KOR: percent maximal stimulation relative to U69,593 at 10 μM
Procedure, shortened: as §2

[7] = displacement of [3H]-diprenorphine, mean (SEM), n = 3

Row | SMILES | pKi (rat DOR (C6-DOR) [1]) | pKi (rat MOR (C6-MOR) [2]) | pEC50 (rat DOR (C6-DOR) [3]) | % stimulation DOR (rat DOR (C6-DOR) [3]) | pEC50 (rat MOR (C6-MOR) [4]) | Emax (rat MOR (C6-MOR) [4]) [%] | pKi (human KOR (CHO-KOR) [5]) | pEC50 (human KOR (CHO-KOR) [6]) | EC50 KOR (human KOR (CHO-KOR) [6]) | % stimulation KOR (human KOR (CHO-KOR) [6]) | EC50 DOR (rat DOR (C6-DOR) [3]) | % stimulation MOR (rat MOR (C6-MOR) [4]; dns: does not stimulate) | EC50 MOR (rat MOR (C6-MOR) [4]; [35S]-GTPγS binding, mean (SEM), dns: does not stimulate) | Binding, Ki MOR (rat MOR (C6-MOR) [2]; [7]) | Binding, Ki KOR (human KOR (CHO-KOR) [5]; [7])
1 | COc1ccccc1Cc1ccc2c(c1)[C@H](NC(=O)[C@@H](N)Cc1c(C)cc(O)cc1C)CCN2 [Compound 4a] | 8.19 | 9.47 | 6.89 | 16 (2.2) % | 8.05 | 91 | 7.27 | 6.00 | – | – | – | – | – | – | –
2 | COc1cccc(Cc2ccc3c(c2)[C@H](NC(=O)[C@@H](N)Cc2c(C)cc(O)cc2C)CCN3)c1 [Compound 4b] | 8.27 | 9.96 | 6.64 | 10 (2.6) % | 8.36 | 99 | 7.57 | – | dns^d | displayed no agonist effect; also recorded: dns^d | – | – | – | – | –
3 | COc1ccc(Cc2ccc3c(c2)[C@H](NC(=O)[C@@H](N)Cc2c(C)cc(O)cc2C)CCN3)cc1 [Compound 4c] | 7.82 | 9.54 | – | did not stimulate GTPγS binding; also recorded: eliminating stimulation; also recorded: dns^d | 8.03 | – | 7.00 | – | dns^d | displayed no agonist effect; also recorded: eliminating stimulation; also recorded: dns^d | dns^d | 55 (3.4) % | – | – | –
4 | Cc1cc(O)cc(C)c1C[C@H](N)C(=O)N[C@@H]1CCNc2ccc(Cc3ccccc3O)cc21 [Compound 4d] | 8.25 | 9.59 | 5.82 | – | 8.01 | 89 | 8.24 | 6.57 | – | 67% and 67 (3.5) % | – | – | – | – | –
5 | Cc1cc(O)cc(C)c1C[C@H](N)C(=O)N[C@@H]1CCNc2ccc(Cc3cccc(O)c3)cc21 [Compound 4e] | 8.85 | 9.72 | 6.85 | 67% and 67 (1.6) % | 8.32 | 96 | 7.80 | 6.64 | – | – | – | – | – | – | –
6 | Cc1cc(O)cc(C)c1C[C@H](N)C(=O)N[C@@H]1CCNc2ccc(Cc3ccc(O)cc3)cc21 [Compound 4f] | 6.89 | 8.77 | – | did not stimulate GTPγS binding; also recorded: dns^d | – | – | 6.38 | – | dns^d | displayed no agonist effect; also recorded: dns^d | dns^d | no stimulation of GTP binding and dns | dns | – | –
7 | COc1cccc2c1CC(Cc1ccc3c(c1)[C@H](NC(=O)[C@@H](N)Cc1c(C)cc(O)cc1C)CCN3)C2 (stereo partly drawn) [Compound 8a] | 8.64 | – | – | dns^d | 8.72 | – | 7.17 | – | dns^d | low affinity KOR antagonists; also recorded: dns^d | dns^d | 48 (2.9) % | – | – | –
8 | COc1ccc2c(c1)CC(Cc1ccc3c(c1)[C@H](NC(=O)[C@@H](N)Cc1c(C)cc(O)cc1C)CCN3)C2 (stereo partly drawn) [Compound 8b] | – | 10.10 | – | dns^d | 8.10 | – | 7.48 | – | dns | low affinity KOR antagonists and dns | dns^d | 22 (3.7) % | – | – | –
9 | Cc1cc(O)cc(C)c1C[C@H](N)C(=O)N[C@@H]1CCNc2ccc(CC3Cc4cccc(O)c4C3)cc21 (stereo partly drawn) [Compound 8c] | – | – | – | no stimulation at DOR; also recorded: dns^d | – | – | 9.11 | 7.60 | – | 92% and 92 (3.6) % | dns^d | 66 (3.3) % | – | subnanomolar binding affinity | subnanomolar binding affinity
10 | Cc1cc(O)cc(C)c1C[C@H](N)C(=O)N[C@@H]1CCNc2ccc(CC3Cc4ccc(O)cc4C3)cc21 (stereo partly drawn) [Compound 8d] | 7.82 | 9.09 | – | dns | 8.15 | – | 7.39 | – | dns | low affinity KOR antagonists and dns | dns | 16 (2.4) % | – | – | –
